Results pooled from the literature.
Target: Aurora kinase A (AURKA, Homo sapiens, UniProt O14965)
Sequence (O14965 1-403, as in one of the studies): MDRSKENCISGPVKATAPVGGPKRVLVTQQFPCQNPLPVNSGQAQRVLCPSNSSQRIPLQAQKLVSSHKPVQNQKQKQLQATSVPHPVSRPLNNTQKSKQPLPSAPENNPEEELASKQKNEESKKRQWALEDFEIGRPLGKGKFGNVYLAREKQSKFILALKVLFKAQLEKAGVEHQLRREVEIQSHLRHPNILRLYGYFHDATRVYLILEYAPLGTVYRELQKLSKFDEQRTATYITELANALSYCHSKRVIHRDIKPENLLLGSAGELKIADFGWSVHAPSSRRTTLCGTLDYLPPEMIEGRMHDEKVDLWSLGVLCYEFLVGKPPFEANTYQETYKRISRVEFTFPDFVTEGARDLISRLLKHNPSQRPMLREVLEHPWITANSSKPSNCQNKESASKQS

The remaining signal of `O=C1Nc2ccc(Cl)cc2C1=Cc1cc(Cl)c(O)c(Cl)c1` is reported as 64.2% (cell-free assay; 0.5 µM).
For `CN(c1ccnc(CNc2nc(Nc3ccc4c(c3)CC(=O)N4)ncc2C(F)(F)F)n1)S(C)(=O)=O`, the remaining binding was 14% (cell-free assay; competition with immobilised ligand; 1 µM).
The remaining activity of `Cc1sc(C(=O)NC2COC2)cc1-n1cc(NC(=O)Nc2c(F)cccc2Cl)cn1` is reported as 88.4% (enzyme activity; inhibitor; 10 µM).
The inhibition of `COc1cc2nccc(Oc3ccc(NC(=O)c4c5n(n(-c6ccc(F)cc6)c4=O)CCCC5)cc3)c2cc1OC` is reported as -3% (enzyme activity; inhibitor; 0.1 µM).
`FC(F)c1nc2ccccc2n1-c1nc(N2CCOCC2)nc(N2CCOCC2)n1` has a remaining activity of 99% (enzyme activity; inhibitor; 10 µM).
For `CC(C)(C)c1nc(-c2cccc(NS(=O)(=O)c3c(F)cccc3F)c2F)c(-c2ccnc(N)n2)s1`, the remaining activity was 102% (enzyme activity; inhibitor; radiometric; 1 µM).
With `CN1CC(Oc2cnc(C#N)cc2-c2ccn3nc(NC(=O)C4CC4)cc3c2)C1` the inhibition was 6% (enzyme activity; inhibitor; 1 µM).
For `CCN(CC)c1ccc(C2=NNC(=O)CC2C)cc1[N+](=O)[O-]` (centres unmarked), the remaining activity was 93% (enzyme activity; inhibitor; 10 µM).
For `CCN(CC)CCNC(=O)c1c(C)[nH]c(/C=C2\C(=O)Nc3ccc(F)cc32)c1C`, the remaining activity was 83% (enzyme activity; inhibitor; 0.1 µM).
The inhibition of `CCN(CC)CCNC(=O)c1c(C)[nH]c(/C=C2\C(=O)Nc3ccc(F)cc32)c1C` is reported as 84% (enzyme activity; inhibitor; 10 µM).
`O=C(CSc1nc2nccnc2c(=O)n1CCc1ccccc1)Nc1nccs1` has an inhibition of 1% (enzyme activity; inhibitor; 10 µM).
`O=C(Nc1cnc(Oc2ccc(F)cc2)nc1)N1CCc2ncccc2[C@@H]1c1ccc(F)cc1` gave a remaining binding of 100% (cell-free assay; competition with immobilised ligand; 1 µM).
The inhibition of `CNc1cccc2cc(C(=O)Nc3ccc(C(=O)O)cc3)c(=O)[nH]c12` is reported as 16% (enzyme activity; inhibitor; 10 µM).
`COc1cc(-c2cn(C3CCc4c(F)cccc4N(CC(F)(F)F)C3=O)nn2)ccc1-n1cnc(C)c1` (centres unmarked) has a remaining binding of 100% (cell-free assay; competition with immobilised ligand; 1 µM).
With `Cc1cc(NC(=O)c2cccc3cc(-c4cccc5[nH]nc(N)c45)ccc23)ccc1F` the activity vs control was 95% (enzyme activity; inhibitor; 0.1 µM).
`Cc1ccc(Nc2nccc(N(C)c3ccc4c(C)n(C)nc4c3)n2)cc1S(N)(=O)=O` has an inhibition of 99% (enzyme activity; inhibitor; 10 µM).
`COc1cc(/C=C/C(=O)CC(=O)/C=C/c2ccc(O)c(OC)c2)ccc1O` gave an activity vs control of 85% (enzyme activity; inhibitor; 1 µM).
For `CNC(=O)c1ccccc1Nc1cc(Nc2ccc(N3CCOCC3)cc2OC)ncc1C(F)(F)F`, the inhibition was over 50% (enzyme activity; inhibitor; 1 µM).
`COc1cc2ncnc(Nc3ccc(Oc4ccccc4)cc3C)c2cc1OC` gave an inhibition of 8% (enzyme activity; inhibitor; 1 µM).
With `Cc1cc(NC(=O)c2cccc(S(F)(F)(F)(F)F)c2)cc(-n2ccn3nc(-c4cccnc4)cc23)c1` the remaining binding was 84.9% (cell-free assay; competition with immobilised ligand; 1 µM).
`Nc1ncnc2occ(-c3ccc(NC(=O)Nc4cc(C(F)(F)F)ccc4F)cc3)c12` gave a remaining activity of 0.1% (enzyme activity; inhibitor; 20 µM).
For `Cc1[nH]c(/C=C2\C(=O)Nc3ccc(F)cc32)c(C)c1C(=O)N[C@H]1CCN(C(=O)N(C)C)C1`, the remaining activity was 35% (enzyme activity; inhibitor; 1 µM).
With `O=Nc1c(-c2c(O)[nH]c3ccccc23)[nH]c2ccccc12` the remaining signal was 21.3% (cell-free assay; 0.5 µM).
With `O=C(N1CCS(=O)(=O)CC1)N1C[C@H](c2ccc(OC(F)(F)F)cc2)C[C@H](c2nc(C3CC3)no2)C1` the remaining binding was 100% (cell-free assay; competition with immobilised ligand; 1 µM).
The remaining signal of `O=C1NC(=O)c2cc(Nc3ccc(F)cc3)c(Nc3ccc(F)cc3)cc21` is reported as 92.7% (cell-free assay; 0.5 µM).
With `Cc1c[nH]c2nccc(Oc3c(F)cc(Nc4cc(Cl)nc(N)n4)cc3F)c12` the remaining binding was 94% (cell-free assay; competition with immobilised ligand; 0.1 µM).
`CC/C(=N\NC(=O)NCc1cccc(O)c1)c1ccc(O)c(C)c1O` gave an inhibition of 5.9% (enzyme activity; inhibitor; 0.1 µM).
`CS(=O)(=O)N1CCCC(NC(=O)[C@H](CCC2CCCCC2)NC(=O)c2ccc(CNC(=O)c3cnc4ccccn34)cc2)C1` (some centres unmarked) has a remaining binding of 100% (cell-free assay; competition with immobilised ligand; 0.1 µM).
For `Cc1ccc(C(=O)NCc2ccsc2)cc1C#Cc1cn(C(C)C)c2ncnc(N)c12`, the activity vs control was 50% (enzyme activity; inhibitor; 1 µM).
For `COc1cc(Nc2cnc(C#N)c(O[C@H](C)CN(C)C)n2)ncc1-c1cnn(C)c1`, the remaining activity was 84% (enzyme activity; inhibitor; radiometric; 1 µM).
For `CS(=O)(=O)c1cc(C2(NC(=O)c3cncc4c3cnn4-c3ccc(F)cc3)CC2)ccn1`, the remaining binding was 89% (cell-free assay; competition with immobilised ligand; 1 µM).
With `CNC(=O)c1cc(Oc2ccc(NC(=O)Nc3ccc(Cl)c(C(F)(F)F)c3)cc2)ccn1` the inhibition was 86% (enzyme activity; inhibitor; 10 µM).
